Laboratory results taken from ChEMBL document CHEMBL1124946, “Cephalosporins to carbapenems: 1-oxygenated carbapenems and carbapenams” (1990).

Columns and labels:
Citrobacter koseri [1] = experiment: In vitro minimal inhibitory concentration (MIC) in brain-heart infusion broth in the presence of hog liver esterase(1:1.5) in Citrobacter diversus 031; assay type: functional
In short: (§1)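 Two-fold serial broth dilution in brain-heart infusion broth. POM ester prodrugs were incubated with hog liver esterase (1:1.5) in the broth so the ester is converted in situ to the free acid. The MIC is the lowest concentration that inhibits growth.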

Escherichia coli [2] = experiment: In vitro minimal inhibitory concentration (MIC) in brain-heart infusion broth in the presence of hog liver esterase(1:1.5) in Escherichia coli 129; assay type: functional; in short: as §1
Enterobacter cloacae [3] = experiment: In vitro minimal inhibitory concentration (MIC) in brain-heart infusion broth in the presence of hog liver esterase(1:1.5) in […] 009; assay type: functional; in short: as §1
Klebsiella pneumoniae [4] = experiment: In vitro minimal inhibitory concentration in brain-heart infusion broth in presence of hog liver esterase(1:1.5) in Klebsiella pneumoniae 079; assay type: functional; in short: as §1
Morganella morganii = experiment: In vitro minimal inhibitory concentration (MIC) in brain-heart infusion broth in the presence of hog liver esterase(1:1.5) in Morganella morganii 001; assay type: functional; in short: as §1
Pseudomonas aeruginosa = experiment: In vitro minimal inhibitory concentration (MIC) in brain-heart infusion broth in the presence of hog liver esterase(1:1.5) in Pseudomonas aeruginosa 104; assay type: functional; in short: as §1
Staphylococcus aureus [5] = experiment: In vitro minimal inhibitory concentration (MIC) in brain-heart infusion broth in the presence of hog liver esterase(1:1.5) in Staphylococcus aureus 005; assay type: functional; in short: as §1
[6] = In vitro minimal inhibitory concentration (MIC) in brain-heart infusion broth in the presence of hog liver esterase(1:1.5) in Serr. marc. 095; assay type: functional; conditions: Serratia marcescens; in short: as §1
Staphylococcus aureus [7] = experiment: In vitro minimal inhibitory concentration (MIC) in brain-heart infusion broth in the presence of hog liver esterase(1:1.5) in Staphylococcus aureus 400; assay type: functional; in short: as §1
Escherichia coli [8] = experiment: In vitro minimal inhibitory concentration (MIC) in brain-heart infusion broth in the presence of hog liver esterase(1:1.5) in Escherichia coli 266; assay type: functional; in short: as §1
Klebsiella pneumoniae [9] = experiment: In vitro minimal inhibitory concentration (MIC) in brain-heart infusion broth in the presence of hog liver esterase(1:1.5) in Klebsiella pneumoniae 009; assay type: functional; in short: as §1
Streptococcus pyogenes = experiment: In vitro minimal inhibitory concentration (MIC) in brain-heart infusion broth in the presence of hog liver esterase(1:1.5) in Streptococcus pyogenes 203; assay type: functional; in short: as §1
Haemophilus influenzae = experiment: In vitro minimal inhibitory concentration (MIC) in brain-heart infusion broth in the presence of hog liver esterase(1:1.5) in Haemophilus influenzae 012
Citrobacter koseri [10] = experiment: In vitro minimal inhibitory concentration in brain-heart infusion broth in presence of hog liver esterase(1:1.5) in Citrobacter diversus 031; assay type: functional; in short: as §1
Klebsiella pneumoniae [11] = experiment: In vitro minimal inhibitory concentration in brain-heart infusion broth in the presence of hog liver esterase(1:1.5) in Klebsiella pneumoniae 079; assay type: functional; in short: as §1
Enterobacter cloacae [12] = experiment: In vitro minimal inhibitory concentration in brain-heart infusion broth in the presence of hog liver esterase(1:1.5) in […] 009; assay type: functional; in short: as §1

Compound	MIC (Citrobacter koseri [1]) [µg/mL]	MIC (Escherichia coli [2]) [µg/mL]	MIC (Enterobacter cloacae [3]) [µg/mL]	MIC (Klebsiella pneumoniae [4]) [µg/mL]	MIC (Morganella morganii) [µg/mL]	MIC (Pseudomonas aeruginosa) [µg/mL]	MIC (Staphylococcus aureus [5]) [µg/mL]	MIC [6] [µg/mL]	MIC (Staphylococcus aureus [7]) [µg/mL]	MIC (Escherichia coli [8]) [µg/mL]	MIC (Klebsiella pneumoniae [9]) [µg/mL]	MIC (Streptococcus pyogenes) [µg/mL]	MIC (Haemophilus influenzae) [µg/mL]	MIC (Citrobacter koseri [10]) [µg/mL]	MIC (Klebsiella pneumoniae [11]) [µg/mL]	MIC (Enterobacter cloacae [12]) [µg/mL]
CCN1CCN(C(=O)N[C@@H](C(=O)N[C@@H]2C(=O)N3[C@@H]2C(O)[C@H](C)[C@@H]3C(=O)OCOC(=O)C(C)(C)C)c2ccccc2)C(=O)C1=O (stereo partly drawn)		> 200	12.5		< 0.39	200	25	25	> 200	6.25				12.5	12.5	
C[C@H]1C(O)[C@@H]2[C@H](NC(=O)COc3ccccc3)C(=O)N2[C@H]1C(=O)OCOC(=O)C(C)(C)C (stereo partly drawn)	> 200	> 200	> 200	> 200	> 200	> 200	25	> 200	50	> 200						
N[C@@H](C(=O)N[C@@H]1C(=O)N2C(C(=O)O)=C(Cl)CS[C@H]12)c1ccccc1 [CEFACLOR ANHYDROUS]		50	> 200		> 200	> 200	1.56		3.12	3.12	1.56	0.05	3.12			
CC1(C)S[C@@H]2[C@H](NC(=O)COc3ccccc3)C(=O)N2[C@H]1C(=O)O [PENICILLIN V]	> 200	> 200			> 200	> 200	< 0.025	> 200	50	100	> 200	< 0.025	6.25		> 200	> 200
C[C@@H](O)[C@H]1C(=O)N2C(C(=O)O)=C(SCCN)C[C@H]12 [THIENAMYCIN]		0.39	0.39		6.25	3.12	< 0.025		< 0.025	0.1	0.2	< 0.025	0.78			

The next lines start with the values.

MIC (Citrobacter koseri [1]) [µg/mL]	MIC (Escherichia coli [2]) [µg/mL]	MIC (Enterobacter cloacae [3]) [µg/mL]	MIC (Klebsiella pneumoniae [4]) [µg/mL]	MIC (Morganella morganii) [µg/mL]	MIC (Pseudomonas aeruginosa) [µg/mL]	MIC (Staphylococcus aureus [5]) [µg/mL]	MIC [6] [µg/mL]	MIC (Staphylococcus aureus [7]) [µg/mL]	MIC (Escherichia coli [8]) [µg/mL]	MIC (Klebsiella pneumoniae [9]) [µg/mL]	MIC (Streptococcus pyogenes) [µg/mL]	MIC (Haemophilus influenzae) [µg/mL]	MIC (Citrobacter koseri [10]) [µg/mL]	MIC (Klebsiella pneumoniae [11]) [µg/mL]	MIC (Enterobacter cloacae [12]) [µg/mL]	Compound
> 200	> 200	> 200	> 200	> 200	> 200	100	> 200	> 200	> 200							C[C@H]1C(=O)[C@@H]2[C@H](NC(=O)OCc3ccccc3)C(=O)N2[C@H]1C(=O)OCOC(=O)C(C)(C)C
	6.25	12.5		50	100	3.12		1.56	6.25	6.25	0.78	6.25				CC1=C(C(=O)OCOC(=O)C(C)(C)C)N2C(=O)[C@H]([C@@H](C)O)[C@H]2C1O (stereo partly drawn)
	> 200	> 200		> 200	> 200	> 200	> 200	> 200	> 200				> 200	> 200		CC(=O)OC1[C@H](C)C(C(=O)OCOC(=O)C(C)(C)C)N2C(=O)[C@H](NC(=O)COc3ccccc3)[C@@H]12 (stereo partly drawn)
